Experimental findings from ChEMBL document CHEMBL3098082, “Design, synthesis, molecular docking and 3D-QSAR studies of potent inhibitors of enoyl-acyl carrier protein reductase as potential antimycobacterial agents” (Eur J Med Chem, 2014) are described below.

In test [1] the test system is Mycobacterium tuberculosis. In words: Antimycobacterial activity against Mycobacterium tuberculosis H37Rv after 5 days by microplate alamar blue assay. The conditions noted are these: for MIC: Mycobacterium tuberculosis, H37Rv, 120 h. In kind it is functional. The method, boiled down:
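M. tuberculosis H37Rv in Middlebrook 7H9 broth; compounds serially diluted on plate at 0.2–100 […] (so in the source); isoniazid reference. Incubated 37 C, 5 days, then 1:1 alamar blue/10% Tween 80 added, further 24 h. Blue = no growth, pink = growth; MIC = lowest concentration preventing blue-to-pink change.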
For orientation: Alamar Blue is a resazurin reagent that responds to reducing activity.

Test [2] deals with A549. In words: Cytotoxicity against human A549 cells by MTT assay. In kind it is cell-based. (Formazan colour is commonly taken as a measure of viable cells.)
Test [3] deals with Vero. The test is described as follows: Cytotoxicity against african green monkey Vero cells by MTT assay. In kind it is cell-based. The conditions noted are these: Chlorocebus sabaeus.

≈ marks a conversion by molar mass, not a printed value.

Broadly, the MIC is the lowest concentration found to suppress growth. `C/C(=N\NC(=O)c1ccccc1Cl)c1ccc(-n2c(C)ccc2C)cc1`: in test [1], the “-logMIC” value turned out to be 4.903 and the MIC turned out to be 12.5 µg/mL (≈ 34.2 µM).
On the same counts, the results for `C/C(=N\NC(=O)COc1ccc(O)cc1)c1ccc(-n2c(C)ccc2C)cc1` are 4.602 and 25 µg/mL (≈ 66.2 µM).
As for `C/C(=N\NC(=O)COc1c(Cl)cc(Cl)cc1Cl)c1ccc(-n2cccc2)cc1`, in test [1], the “-logMIC” value is on record as 4.301 and 50 µg/mL (≈ 114 µM) was the least that counted as inhibitory (MIC).
For the molecule `CC(=O)Nc1ccc(S(=O)(=O)N/N=C(\C)c2ccc(-n3c(C)ccc3C)cc2)cc1`, in test [1], the “-logMIC” value is given as 6.097 and the lowest concentration to inhibit growth (MIC) was 0.8 µg/mL (≈ 1.88 µM).
On to `C/C(=N\NC(N)=S)c1ccc(-n2c(C)ccc2C)cc1`, for which, in test [1], the “-logMIC” value was found to be 4.301 and the minimum inhibitory concentration (MIC) turned out to be 50 µg/mL (≈ 175 µM).
On the same counts, the results for `C/C(=N\NC(=O)COc1ccccc1Cl)c1ccc(-n2c(C)ccc2C)cc1` are 4.301 and 50 µg/mL (≈ 126 µM).
On the same counts, the results for `C/C(=N\NC(N)=O)c1ccc(-n2cccc2)cc1` are 4 and 100 µg/mL (≈ 413 µM).
The matching figures for `C/C(=N\NC(=O)COc1ccccc1)c1ccc(-n2c(C)ccc2C)cc1`: 6.097 and 0.8 µg/mL (≈ 2.21 µM).
As for `C/C(=N\NC(=O)COc1ccccc1Cl)c1ccc(-n2cccc2)cc1`, in test [1], the “-logMIC” value is recorded as 4.602 and the MIC worked out at 25 µg/mL (≈ 68 µM).
For the molecule `C/C(=N\NC(=O)c1ccc(-n2c(C)ccc2C)cc1)c1ccc(-n2cccc2)cc1`, in test [1], the “-logMIC” value came out at 4.602 and the minimum inhibitory concentration (MIC) amounted to 25 µg/mL (≈ 63.1 µM).
On to `C/C(=N\NC(=O)c1ccc(-n2cccc2)cc1)c1ccc(-n2cccc2)cc1`, for which, in test [1], the “-logMIC” value is given as 4.903 and the minimal inhibitory concentration (MIC) is 12.5 µg/mL (≈ 33.9 µM).
As for `C/C(=N\NC(=O)COc1ccc(Br)cc1)c1ccc(-n2cccc2)cc1`, in test [1], the “-logMIC” value is reported as 4.301 and the lowest concentration to inhibit growth (MIC) was 50 µg/mL (≈ 121 µM).
`C/C(=N\NC(=O)c1ccccc1)c1ccc(-n2c(C)ccc2C)cc1`: in test [1], the “-logMIC” value was 4.602 and the MIC worked out at 25 µg/mL (≈ 75.4 µM).
One may read the IC50 as the concentration that gives 50% inhibition. In test [2], `C/C(=N\NC(=O)COc1ccc2ccccc2c1)c1ccc(-n2cccc2)cc1` returned an IC50 of 247 µM. In test [1], the “-logMIC” value came out at 6.699 and inhibition of growth (MIC) required 0.2 µg/mL (≈ 0.522 µM). The same molecule had a 50% inhibitory concentration (IC50) in test [3] of 249 µM.
In the case of `C/C(=N\NS(=O)(=O)c1ccc(N)cc1)c1ccc(-n2cccc2)cc1`, in test [1], the “-logMIC” value came to 5.204 and the MIC worked out at 6.25 µg/mL (≈ 17.6 µM).
On to `C/C(=N\NC(=O)COc1c(Cl)cc(Cl)cc1Cl)c1ccc(-n2c(C)ccc2C)cc1`, for which, in test [1], the “-logMIC” value was 4.903 and the MIC turned out to be 12.5 µg/mL (≈ 26.9 µM).
With `C/C(=N\NC(=O)COc1ccc(C)cc1)c1ccc(-n2cccc2)cc1`, in test [1], the “-logMIC” value is 4.903 and the minimal inhibitory concentration (MIC) was determined as 12.5 µg/mL (≈ 36 µM).
In the case of `C/C(=N\NC(=O)COc1ccc(Br)cc1)c1ccc(-n2c(C)ccc2C)cc1`, in test [1], the “-logMIC” value is recorded as 5.204 and it took 6.25 µg/mL (≈ 14.2 µM) to inhibit growth (MIC).
On the same counts, the results for `C/C(=N\NC(=O)c1cccnc1)c1ccc(-n2cccc2)cc1` are 4.301 and 50 µg/mL (≈ 164 µM).
Molecule `Oc1cc(Cl)ccc1Oc1ccc(Cl)cc1Cl` [TRICLOSAN] registered a minimal inhibitory concentration (MIC) in test [1] of 10 µg/mL (≈ 34.5 µM).
As to `C/C(=N\NS(=O)(=O)c1ccc(C)cc1)c1ccc(-n2cccc2)cc1`, in test [1], the “-logMIC” value was 6.097 and it took 0.8 µg/mL (≈ 2.26 µM) to inhibit growth (MIC).
On to `C/C(=N\Nc1ccccc1)c1ccc(-n2c(C)ccc2C)cc1`, for which, in test [1], the “-logMIC” value turned out to be 4.602 and it took 25 µg/mL (≈ 82.4 µM) to inhibit growth (MIC).
For `C/C(=N\Nc1ccccc1)c1ccc(-n2cccc2)cc1`, in test [1], the “-logMIC” value was 4.903 and the MIC turned out to be 12.5 µg/mL (≈ 45.4 µM).
As to `C/C(=N\NC(=O)c1ccc(Br)cc1)c1ccc(-n2cccc2)cc1`, in test [1], the “-logMIC” value turned out to be 4.301 and 50 µg/mL (≈ 131 µM) was the least that counted as inhibitory (MIC).
In the case of `C/C(=N\NC(=O)c1ccc(O)cc1)c1ccc(-n2c(C)ccc2C)cc1`, in test [1], the “-logMIC” value is 4.602 and the MIC worked out at 25 µg/mL (≈ 72 µM).
On the same counts, the results for `C/C(=N\NC(=O)c1cccnc1)c1ccc(-n2c(C)ccc2C)cc1` are 4 and 100 µg/mL (≈ 301 µM).
`C/C(=N\NC(=O)c1ccc(Cl)cc1)c1ccc(-n2cccc2)cc1`: in test [1], the “-logMIC” value was determined as 4.301 and the lowest concentration to inhibit growth (MIC) was 50 µg/mL (≈ 148 µM).
For `C/C(=N\NC(=O)c1ccncc1)c1ccc(-n2cccc2)cc1`, in test [1], the “-logMIC” value is 4.301 and the MIC amounted to 50 µg/mL (≈ 164 µM).
Regarding `C/C(=N\NC(=O)c1ccccc1)c1ccc(-n2cccc2)cc1`, in test [1], the “-logMIC” value was found to be 4.301 and the lowest concentration to inhibit growth (MIC) was 50 µg/mL (≈ 165 µM).
As for `C/C(=N\NC(=O)COc1ccc(Cl)cc1)c1ccc(-n2c(C)ccc2C)cc1`, in test [1], the “-logMIC” value is 5.505 and it took 3.12 µg/mL (≈ 7.89 µM) to inhibit growth (MIC).
Turning to `C/C(=N\NC(=O)c1ccccc1Cl)c1ccc(-n2cccc2)cc1`, in test [1], the “-logMIC” value is 4.602 and the minimum inhibitory concentration (MIC) came to 25 µg/mL (≈ 74 µM).
Consider `CC(=O)Nc1ccc(S(=O)(=O)N/N=C(\C)c2ccc(-n3cccc3)cc2)cc1`, for which inhibition in test [2] was half-maximal at 257 µM (IC50). Moreover, in test [1], the “-logMIC” value came to 6.699 and the MIC came to 0.2 µg/mL (≈ 0.504 µM). The half-maximal inhibitory concentration (IC50) in test [3] was 263 µM.
`C/C(=N\NC(N)=S)c1ccc(-n2cccc2)cc1`: in test [1], the “-logMIC” value is reported as 4.301 and inhibition of growth (MIC) required 50 µg/mL (≈ 194 µM).
Consider `C/C(=N\NC(=O)COc1ccccc1)c1ccc(-n2cccc2)cc1`, for which, in test [1], the “-logMIC” value is reported as 4.903 and the minimal inhibitory concentration (MIC) came out at 12.5 µg/mL (≈ 37.5 µM).
On the same counts, the results for `C/C(=N\Nc1ccc([N+](=O)[O-])cc1[N+](=O)[O-])c1ccc(-n2c(C)ccc2C)cc1` are 4.903 and 12.5 µg/mL (≈ 31.8 µM).
Regarding `C/C(=N\NC(=O)COc1ccc(Cl)cc1)c1ccc(-n2cccc2)cc1`, in test [1], the “-logMIC” value was determined as 4.903 and it took 12.5 µg/mL (≈ 34 µM) to inhibit growth (MIC).
With `C/C(=N\NC(=O)COc1ccc(C)cc1)c1ccc(-n2c(C)ccc2C)cc1`, in test [1], the “-logMIC” value is reported as 5.505 and the minimum inhibitory concentration (MIC) is 3.12 µg/mL (≈ 8.32 µM).
`C/C(=N\NS(=O)(=O)c1ccc(C)cc1)c1ccc(-n2c(C)ccc2C)cc1` displayed a 50% inhibitory concentration (IC50) in test [2] of 277 µM. Moreover, in test [1], the “-logMIC” value came to 6.398 and 0.4 µg/mL (≈ 1.05 µM) was the least that counted as inhibitory (MIC). In test [3], the 50% inhibitory concentration (IC50) stood at 279 µM.
In turn, `C/C(=N\NC(=O)COc1ccc2ccccc2c1)c1ccc(-n2c(C)ccc2C)cc1` came in with an IC50 in test [2] of 260 µM. Moreover, in test [1], the “-logMIC” value came to 6.699 and the minimum inhibitory concentration (MIC) was 0.2 µg/mL (≈ 0.486 µM). The molecule further showed a half-maximal inhibitory concentration (IC50) in test [3] of 255 µM.
Take `C/C(=N\NC(=O)COc1cccc2ccccc12)c1ccc(-n2c(C)ccc2C)cc1`: the half-maximal inhibitory concentration (IC50) in test [2] was found to be 269 µM; in test [3], 277 µM. The “-logMIC” value in test [1] came out at 6.699. For the same molecule, the minimal inhibitory concentration (MIC) in test [1] was 0.2 µg/mL (≈ 0.486 µM).
With `C/C(=N\NC(=O)c1ccncc1)c1ccc(-n2c(C)ccc2C)cc1`, in test [1], the “-logMIC” value came out at 4 and inhibition of growth (MIC) required 100 µg/mL (≈ 301 µM).
Regarding `C/C(=N\NC(=O)c1ccc(O)cc1)c1ccc(-n2cccc2)cc1`, in test [1], the “-logMIC” value was 4.903 and the lowest concentration to inhibit growth (MIC) was 12.5 µg/mL (≈ 39.1 µM).
Turning to `C/C(=N\Nc1ccc([N+](=O)[O-])cc1[N+](=O)[O-])c1ccc(-n2cccc2)cc1`, in test [1], the “-logMIC” value is 4.903 and the MIC is 12.5 µg/mL (≈ 34.2 µM).
Consider `C/C(=N\NC(N)=O)c1ccc(-n2c(C)ccc2C)cc1`, for which, in test [1], the “-logMIC” value was 4.301 and the lowest concentration to inhibit growth (MIC) was 50 µg/mL (≈ 185 µM).
In the case of `NNC(=O)c1ccncc1` [ISONIAZID], the half-inhibitory concentration (IC50) in test [2] and in test [3] was greater than 450 µM in each case. The MIC in test [1] is 0.25 µg/mL (≈ 1.82 µM).
Consider `C/C(=N\NC(=O)c1ccc(Br)cc1)c1ccc(-n2c(C)ccc2C)cc1`, for which, in test [1], the “-logMIC” value is on record as 4.602 and the MIC was found to be 25 µg/mL (≈ 60.9 µM).
For `C/C(=N\NC(=O)c1ccc(Cl)cc1)c1ccc(-n2c(C)ccc2C)cc1`, in test [1], the “-logMIC” value came out at 4.602 and the MIC was found to be 25 µg/mL (≈ 68.3 µM).
On to `C/C(=N\NC(=O)COc1ccc(O)cc1)c1ccc(-n2cccc2)cc1`, for which, in test [1], the “-logMIC” value is given as 4.602 and the MIC came out at 25 µg/mL (≈ 71.6 µM).
The matching figures for `C/C(=N\NC(=O)c1ccc(-n2cccc2)cc1)c1ccc(-n2c(C)ccc2C)cc1`: 4.301 and 50 µg/mL (≈ 126 µM).
Regarding `C/C(=N\NC(=O)c1ccc(C)cc1)c1ccc(-n2cccc2)cc1`, in test [1], the “-logMIC” value is recorded as 4.301 and the MIC amounted to 50 µg/mL (≈ 158 µM).
In test [2], `C/C(=N\NC(=O)COc1cccc2ccccc12)c1ccc(-n2cccc2)cc1` came in with a half-maximal inhibitory concentration (IC50) of 243 µM. Moreover, in test [1], the “-logMIC” value amounted to 6.398 and the MIC came out at 0.4 µg/mL (≈ 1.04 µM). For the same molecule, it took 240 µM to reach half-maximal inhibition in test [3] (IC50).
For `C/C(=N\NS(=O)(=O)c1ccc(N)cc1)c1ccc(-n2c(C)ccc2C)cc1`, in test [1], the “-logMIC” value was determined as 4.903 and the MIC was found to be 12.5 µg/mL (≈ 32.7 µM).
On to `C/C(=N\NC(=O)c1ccc(C)cc1)c1ccc(-n2c(C)ccc2C)cc1`, for which, in test [1], the “-logMIC” value is 4.602 and the MIC stood at 25 µg/mL (≈ 72.4 µM).
Turning to `C/C(=N\NC(=O)c1ccc(-n2c(C)ccc2C)cc1)c1ccc(-n2c(C)ccc2C)cc1`, in test [1], the “-logMIC” value is on record as 4.602 and the MIC was found to be 25 µg/mL (≈ 58.9 µM).
